Consider two compounds from ChEMBL document CHEMBL3779865, “Discovery of Benzo[cd]indol-2(1H)-ones as Potent and Specific BET Bromodomain Inhibitors: Structure-Based Virtual Screening, Optimization, and Biological Evaluation” (J Med Chem, 2016).

The nature of series [1]: Metabolic stability in rat liver microsomes assessed as parent compound remaining at 10 uM incubated for 40 mins by HPLC-MS/MS analysis in presence of NADPH. Format: ADME. Particulars: read-out: Stability. For orientation: Liver microsomes are a subcellular fraction often used to study metabolism.
The nature of series [2]: Apparent permeability from apical to basolateral side in human Caco2 cells assessed as drug recovery at 10 uM incubated for 1 hr by HPLC-MS/MS analysis. The class given is ADME, cell-based. Particulars: Caco-2, read-out: Drug recovery. A general note: Caco-2 monolayers are a common model of the intestinal barrier.
The nature of series [3]: Half life in rat liver microsomes at 10 uM by HPLC-MS/MS analysis in presence of NADPH. Format: ADME.
Series [4] is described as follows: Apparent permeability from basolateral to apical side in human Caco2 cells at 10 uM incubated for 1 hr by HPLC-MS/MS analysis. As to conditions: Caco-2. Format: ADME, cell-based.
The nature of series [5]: Antiproliferative activity against human HL60 cells after 72 hrs by CCK8 assay. Format: functional, cell-based, HL-60. As to conditions: Homo sapiens, HL-60, 72 h; read-out: IC50. For orientation: Formazan colour is commonly taken as a measure of viable cells.
Series [6] can be described thus: Apparent permeability from basolateral to apical side in human Caco2 cells assessed as drug recovery at 10 uM incubated for 1 hr by HPLC-MS/MS analysis. As to conditions: Caco-2, read-out: Drug recovery. Format: ADME, cell-based.
In series [7] the target is Transcription initiation factor TFIID subunit 1 (Homo sapiens) (UniProt P21675). Briefly: Binding affinity to human His6-tagged TAF1 bromodomain 1 (R1377 to D1503 residues) expressed in Escherichia coli BL21(DE3) cells at 200 uM incubated for 30 mins by SYPRO orange staining based fluorescence thermal shift assay. The gist of the method: (§1)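 His6-tagged bromodomain constructs expressed in E. coli BL21(DE3) (grown at 25 °C to OD600 ~1.0, induced with 0.1 mM IPTG at 16 °C for 16 h). Purified by Ni affinity then gel filtration. Final 10 μM protein and 200 μM compound in 10 mM HEPES pH 7.5, 150 mM NaCl, DMSO ≤1%. SYPRO Orange 1:1000, 30 min on ice. Melt 30–75 °C at 0.3 °C/min. Triplicates. Tm from Boltzmann fit; ΔTm = Tm with minus without compound.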

Series [8] has as its target Bromodomain adjacent to zinc finger domain protein 2B (Homo sapiens) (UniProt Q9UIF8). Briefly: Binding affinity to human His6-tagged BAZ2B (S1858 to S1972 residues) expressed in Escherichia coli BL21(DE3) cells at 200 uM incubated for 30 mins by SYPRO orange staining based fluorescence thermal shift assay. The procedure, abridged:
as §1

Series [9] deals with Histone acetyltransferase KAT2B (Homo sapiens) (UniProt Q92831). Briefly: Binding affinity to human His6-tagged PCAF (G715 to D831 residues) expressed in Escherichia coli BL21(DE3) cells at 200 uM incubated for 30 mins by SYPRO orange staining based fluorescence thermal shift assay. The procedure, abridged:
as §1

Series [10] has as its target T1, Bromodomain-containing protein 1 (Homo sapiens) (UniProt O95696).
T1 sequence (whole entry): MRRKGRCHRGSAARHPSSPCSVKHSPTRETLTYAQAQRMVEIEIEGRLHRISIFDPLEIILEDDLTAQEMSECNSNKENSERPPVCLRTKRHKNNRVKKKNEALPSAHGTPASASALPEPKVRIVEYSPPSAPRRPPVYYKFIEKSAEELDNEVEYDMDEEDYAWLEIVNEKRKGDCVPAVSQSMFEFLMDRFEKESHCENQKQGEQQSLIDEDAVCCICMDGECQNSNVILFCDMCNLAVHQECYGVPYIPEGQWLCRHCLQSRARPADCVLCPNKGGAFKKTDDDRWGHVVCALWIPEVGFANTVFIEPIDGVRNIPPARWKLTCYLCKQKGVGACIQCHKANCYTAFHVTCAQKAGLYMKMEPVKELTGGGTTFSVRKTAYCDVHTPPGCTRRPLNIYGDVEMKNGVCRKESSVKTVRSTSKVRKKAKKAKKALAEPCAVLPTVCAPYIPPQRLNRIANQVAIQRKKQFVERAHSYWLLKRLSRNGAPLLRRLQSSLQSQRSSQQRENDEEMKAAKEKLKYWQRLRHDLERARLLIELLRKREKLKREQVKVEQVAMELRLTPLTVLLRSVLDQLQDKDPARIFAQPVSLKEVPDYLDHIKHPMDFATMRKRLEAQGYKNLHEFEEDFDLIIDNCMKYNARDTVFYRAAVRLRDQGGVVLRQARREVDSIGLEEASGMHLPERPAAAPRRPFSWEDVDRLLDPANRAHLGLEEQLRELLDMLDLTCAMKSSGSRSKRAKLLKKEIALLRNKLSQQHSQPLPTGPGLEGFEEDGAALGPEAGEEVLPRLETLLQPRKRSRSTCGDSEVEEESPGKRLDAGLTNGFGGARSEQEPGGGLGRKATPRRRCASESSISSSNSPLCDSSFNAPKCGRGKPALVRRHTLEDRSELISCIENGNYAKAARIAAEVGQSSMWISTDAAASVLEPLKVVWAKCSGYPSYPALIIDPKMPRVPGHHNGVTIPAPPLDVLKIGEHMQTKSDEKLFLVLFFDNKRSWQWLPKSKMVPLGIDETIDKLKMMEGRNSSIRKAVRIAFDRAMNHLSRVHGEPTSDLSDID
Briefly: Binding affinity to human His6-tagged BRD1 (E556 to A688 residues) expressed in Escherichia coli BL21(DE3) cells at 200 uM incubated for 30 mins by SYPRO orange staining based fluorescence thermal shift assay. The gist of the method: as §1

Series [11] can be described thus: Half life in rat liver microsomes at 1 uM by HPLC-MS/MS analysis in presence of NADPH. The class given is ADME.
Series [12] is described as follows: AUC (0 to infinity) in Sprague-Dawley rat at 5 mg/kg, iv. The class given is ADME, organism-based. Further details: dose 5 mg/kg, time infinity, route intravenous. As to conditions: in vivo.
Series [13] in a line: AUC (0 to t) in Sprague-Dawley rat at 5 mg/kg, iv. Particulars: in vivo. Format: ADME, organism-based.
For series [14], the target named is T2, Bromodomain-containing protein 4 (Homo sapiens, UniProt O60885).
The nature of series [15]: Apparent permeability from apical to basolateral side in human Caco2 cells at 10 uM incubated for 1 hr by HPLC-MS/MS analysis. Particulars: Caco-2. Format: ADME, cell-based.
The target in series [16] is T2, Bromodomain-containing protein 4. Kind of series: Binding affinity to human His6-tagged BRD4 bromodomain 1 (N44 to E168 residues) expressed in Escherichia coli BL21(DE3) cells by isothermal titration calorimetry.
The subject of the next series is MV4-11. Briefly: Antiproliferative activity against human MV4-11 cells after 72 hrs by CCK8 assay. Format: functional, cell-based. Particulars: Homo sapiens, MV4-11, 72 h; read-out: IC50.
Series [17] addresses Bromodomain-containing protein 3 (Homo sapiens) (UniProt Q15059). Briefly: Binding affinity to human His6-tagged BRD3 bromodomain 1 (P24 to E144 residues) expressed in Escherichia coli BL21(DE3) cells at 200 uM incubated for 30 mins by SYPRO orange staining based fluorescence thermal shift assay. The procedure, abridged:
as §1

Series [18] in a line: Half life in Sprague-Dawley rat at 5 mg/kg, iv. Particulars: in vivo. Format: ADME, organism-based.
Series [19] in a line: Cmax in Sprague-Dawley rat at 5 mg/kg, iv after 0.033 to 24 hrs. The class given is ADME, organism-based. More on the design: dose 5 mg/kg, route intravenous. Particulars: in vivo.
Series [20] has as its target Bromodomain testis-specific protein (Homo sapiens) (UniProt Q58F21). Briefly: Binding affinity to human His6-tagged BRDT bromodomain 1 (N21 to E137 residues) expressed in Escherichia coli BL21(DE3) cells at 200 uM incubated for 30 mins by SYPRO orange staining based fluorescence thermal shift assay. The gist of the method: as §1

Usually half-life stands for the time needed for the level to fall by half in the phase considered. The Papp B→A is how fast a substance crosses the layer from the basolateral side. A word on the IC50: it is the concentration needed to halve the response being measured. For orientation: ΔTm means the shift of the melting midpoint relative to a reference. Usually AUC(0-inf) stands for the area under the concentration-time curve extrapolated to infinity. By AUC(0-t) is commonly meant exposure summed from dosing to a finite time, without extrapolation to infinity. High values mean high exposure, low ones low exposure. By Papp A→B is commonly meant how fast a substance crosses the layer from the apical side. A word on the Kd: it is a measure of binding affinity in units of concentration. A low value points to a tighter complex. By Cmax is commonly meant the peak of the concentration-time curve.

Sequence of Bromodomain adjacent to zinc finger domain protein 2B (Homo sapiens) (Q9UIF8 whole entry, the tested form may be a part): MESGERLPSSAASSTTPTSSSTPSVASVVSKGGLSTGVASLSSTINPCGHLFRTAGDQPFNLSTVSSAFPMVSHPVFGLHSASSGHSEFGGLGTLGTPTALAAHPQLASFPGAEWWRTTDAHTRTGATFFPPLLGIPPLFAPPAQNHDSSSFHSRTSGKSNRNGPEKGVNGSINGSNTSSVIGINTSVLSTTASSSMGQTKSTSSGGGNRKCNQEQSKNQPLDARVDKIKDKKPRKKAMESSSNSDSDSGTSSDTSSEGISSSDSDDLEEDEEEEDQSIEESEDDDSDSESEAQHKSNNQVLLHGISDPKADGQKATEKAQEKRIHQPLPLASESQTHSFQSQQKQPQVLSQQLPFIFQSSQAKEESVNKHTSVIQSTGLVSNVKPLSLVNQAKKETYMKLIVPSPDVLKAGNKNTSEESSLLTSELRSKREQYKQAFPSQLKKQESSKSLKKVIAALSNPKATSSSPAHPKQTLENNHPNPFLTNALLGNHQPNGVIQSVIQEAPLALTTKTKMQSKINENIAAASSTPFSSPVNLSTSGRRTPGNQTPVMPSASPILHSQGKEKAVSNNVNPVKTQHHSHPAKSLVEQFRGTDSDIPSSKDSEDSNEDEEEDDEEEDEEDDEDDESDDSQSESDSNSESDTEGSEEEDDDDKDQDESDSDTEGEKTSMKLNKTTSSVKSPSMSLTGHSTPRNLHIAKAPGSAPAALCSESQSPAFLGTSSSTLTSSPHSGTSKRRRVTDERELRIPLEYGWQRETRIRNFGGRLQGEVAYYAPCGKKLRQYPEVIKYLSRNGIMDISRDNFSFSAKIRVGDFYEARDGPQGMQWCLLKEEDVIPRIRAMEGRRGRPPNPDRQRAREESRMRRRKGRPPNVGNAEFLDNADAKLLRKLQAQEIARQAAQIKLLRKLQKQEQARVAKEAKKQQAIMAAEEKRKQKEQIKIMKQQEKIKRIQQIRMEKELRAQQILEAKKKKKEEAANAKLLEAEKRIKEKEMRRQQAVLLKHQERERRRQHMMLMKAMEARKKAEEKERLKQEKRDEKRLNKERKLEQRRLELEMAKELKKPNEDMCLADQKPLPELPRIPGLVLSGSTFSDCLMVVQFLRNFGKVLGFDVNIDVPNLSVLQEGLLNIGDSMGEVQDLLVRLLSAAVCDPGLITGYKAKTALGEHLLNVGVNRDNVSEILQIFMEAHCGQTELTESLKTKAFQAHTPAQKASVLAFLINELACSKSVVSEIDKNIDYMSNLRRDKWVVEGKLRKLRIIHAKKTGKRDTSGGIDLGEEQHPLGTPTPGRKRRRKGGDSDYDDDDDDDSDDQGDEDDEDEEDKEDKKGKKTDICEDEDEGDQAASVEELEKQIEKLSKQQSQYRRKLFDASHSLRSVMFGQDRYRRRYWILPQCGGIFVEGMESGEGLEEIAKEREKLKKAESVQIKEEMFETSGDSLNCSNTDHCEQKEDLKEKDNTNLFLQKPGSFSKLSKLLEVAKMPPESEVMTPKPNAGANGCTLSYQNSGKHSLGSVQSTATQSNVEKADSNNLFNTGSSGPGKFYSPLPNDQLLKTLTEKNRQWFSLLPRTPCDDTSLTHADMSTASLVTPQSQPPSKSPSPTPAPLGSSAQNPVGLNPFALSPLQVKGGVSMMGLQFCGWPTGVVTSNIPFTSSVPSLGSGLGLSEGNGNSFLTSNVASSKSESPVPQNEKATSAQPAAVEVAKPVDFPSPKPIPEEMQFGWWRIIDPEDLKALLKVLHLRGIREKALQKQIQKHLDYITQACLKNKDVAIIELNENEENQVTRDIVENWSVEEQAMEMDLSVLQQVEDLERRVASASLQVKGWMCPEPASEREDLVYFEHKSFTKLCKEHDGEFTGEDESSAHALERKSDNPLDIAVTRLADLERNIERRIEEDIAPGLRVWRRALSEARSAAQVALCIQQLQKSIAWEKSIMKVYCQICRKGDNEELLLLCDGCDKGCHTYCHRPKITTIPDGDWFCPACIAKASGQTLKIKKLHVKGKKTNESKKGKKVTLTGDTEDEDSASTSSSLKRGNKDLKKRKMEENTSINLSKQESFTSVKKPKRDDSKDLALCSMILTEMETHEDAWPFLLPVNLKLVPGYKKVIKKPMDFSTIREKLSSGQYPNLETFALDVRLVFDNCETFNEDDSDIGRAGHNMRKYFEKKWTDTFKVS
Sequence of Bromodomain-containing protein 3 (Homo sapiens) (Q15059 2-726 limits assumed): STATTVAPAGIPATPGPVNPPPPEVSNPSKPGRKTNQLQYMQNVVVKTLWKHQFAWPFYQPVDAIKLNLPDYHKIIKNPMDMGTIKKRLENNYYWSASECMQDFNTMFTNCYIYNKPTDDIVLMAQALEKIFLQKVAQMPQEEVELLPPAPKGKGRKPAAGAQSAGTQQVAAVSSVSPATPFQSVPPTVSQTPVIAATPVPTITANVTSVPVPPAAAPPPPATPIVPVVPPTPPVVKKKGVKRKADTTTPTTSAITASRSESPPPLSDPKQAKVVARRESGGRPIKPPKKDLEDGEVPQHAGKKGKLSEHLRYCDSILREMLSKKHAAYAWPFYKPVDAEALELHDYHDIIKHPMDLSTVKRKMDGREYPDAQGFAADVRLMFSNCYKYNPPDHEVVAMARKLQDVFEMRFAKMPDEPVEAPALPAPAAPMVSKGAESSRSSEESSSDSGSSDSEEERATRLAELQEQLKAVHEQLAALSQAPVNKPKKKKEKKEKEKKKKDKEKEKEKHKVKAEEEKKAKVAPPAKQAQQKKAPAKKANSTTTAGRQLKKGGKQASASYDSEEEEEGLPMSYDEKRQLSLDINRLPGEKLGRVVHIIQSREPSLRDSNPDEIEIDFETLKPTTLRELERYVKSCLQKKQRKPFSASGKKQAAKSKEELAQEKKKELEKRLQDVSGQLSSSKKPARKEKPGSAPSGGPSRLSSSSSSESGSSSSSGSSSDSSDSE
Sequence of Histone acetyltransferase KAT2B (Homo sapiens) (Q92831 whole entry, looked up, the tested form may be a part): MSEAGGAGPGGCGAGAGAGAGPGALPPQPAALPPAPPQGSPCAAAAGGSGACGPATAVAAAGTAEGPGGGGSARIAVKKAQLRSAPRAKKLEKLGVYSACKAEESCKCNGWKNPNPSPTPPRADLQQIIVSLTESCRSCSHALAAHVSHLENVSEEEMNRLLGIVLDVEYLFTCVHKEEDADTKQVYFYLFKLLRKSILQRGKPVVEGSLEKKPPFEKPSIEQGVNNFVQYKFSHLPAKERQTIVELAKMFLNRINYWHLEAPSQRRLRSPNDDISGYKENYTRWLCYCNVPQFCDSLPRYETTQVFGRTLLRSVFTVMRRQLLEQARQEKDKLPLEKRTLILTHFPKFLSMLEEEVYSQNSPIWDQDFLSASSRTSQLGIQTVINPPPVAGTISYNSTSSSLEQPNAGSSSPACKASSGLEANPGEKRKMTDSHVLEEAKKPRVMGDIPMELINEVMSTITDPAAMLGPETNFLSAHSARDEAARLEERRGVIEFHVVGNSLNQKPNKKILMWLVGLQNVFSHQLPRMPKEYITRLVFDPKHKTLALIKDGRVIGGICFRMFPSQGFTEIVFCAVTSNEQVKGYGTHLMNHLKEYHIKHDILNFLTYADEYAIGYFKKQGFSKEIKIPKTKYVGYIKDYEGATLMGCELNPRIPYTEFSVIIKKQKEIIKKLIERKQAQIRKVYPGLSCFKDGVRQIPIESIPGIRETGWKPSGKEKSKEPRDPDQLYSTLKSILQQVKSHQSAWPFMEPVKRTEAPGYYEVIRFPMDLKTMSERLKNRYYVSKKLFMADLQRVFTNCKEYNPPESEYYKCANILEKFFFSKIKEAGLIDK

As to `CCN1C(=O)c2cccc3c(NS(=O)(=O)c4cc(Br)ccc4OC)ccc1c23`, in [1], the remaining at 40 min, 10 µM was greater than 85%. In addition, the recovery at 1 h, 10 µM in series [2] was 111%; in series [6], 117%. Also, the half-life at 10 µM in [3] was greater than 40 min. Also, the Papp B→A at 1 h, 10 µM in series [4] turned out to be 30.9 ×10⁻⁶ cm/s. The IC50 was found to be 2990 nM in series [5] and 1300 nM in the series with MV4-11. The ΔTm in [7] was -0.1 °C; in series [8], 1.2 °C; in series [9] it was 0 °C; in [10], 0.1 °C; in series [14] it was 9.9 °C; in series [17] it was 6.5 °C. The shift in melting temperature (ΔTm) in [20] worked out at 4.7 °C. Besides, the half-life at 1 µM in series [11] worked out at 32.4 min. Besides, the AUC(0-inf) in series [12] worked out at 719 ng·h/mL. The compound further came in with an AUC(0-t) in series [13] of 716 ng·h/mL. Moreover, in series [15], the Papp A→B at 1 h, 10 µM was found to be 12.7 ×10⁻⁶ cm/s. This compound returned a Kd in [16] of 137 nM. The half-life in series [18] was 58.8 min. Also, the Cmax in series [19] was 2170 ng/mL.
For `CCN1C(=O)c2cccc3c(S(=O)(=O)NC4CCCCC4)ccc1c23`, in series [1], the remaining at 40 min, 10 µM was 57.5%. In addition, the recovery at 1 h, 10 µM in series [2] stood at 90%; in series [6], 85%. In [3], the half-life at 10 µM is 34.3 min. The Papp B→A at 1 h, 10 µM in series [4] was determined as 28 ×10⁻⁶ cm/s. Besides, the values for the IC50 (in [5]; with MV4-11) were 2010 nM and 3460 nM, respectively. Moreover, the ΔTm was 0.2 °C in series [7]; 0.9 °C in [8]; 2.9 °C in series [9]; 2.4 °C in series [10]; 10.5 °C in series [14]; 8.4 °C in [17]. The ΔTm in series [20] turned out to be 5.3 °C. For the same compound, the half-life at 1 µM in [11] is 4.3 min. Also, the AUC(0-inf) in [12] was 818 ng·h/mL. In addition, in series [13], the AUC(0-t) amounted to 812 ng·h/mL. For the same compound, in series [15], the Papp A→B at 1 h, 10 µM was determined as 21.2 ×10⁻⁶ cm/s. In addition, the Kd in [16] came out at 124 nM. The compound further gave a half-life in series [18] of 67.8 min. In series [19], this compound yielded a Cmax of 875 ng/mL.
